Experimental data published in ChEMBL document CHEMBL1122125, “Synthesis and in vivo antitumor activity of potential 5-fluorouracil prodrugs” (1982).

Tests used:
Type in all cases: functional
Mus musculus [1] = assay: Antitumor activity was determined for median survival of mice against P-388 leukemia in mice at a dose of 200 mg/kg
Procedure, shortened: (§1)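 Male B6D2F1J mice implanted ip with 10⁶ P-388 cells on day 0; test agents given ip on days 1–4 (qd × 4) in sterile saline, or in 10% Tween 80 for the lipophilic thioether. Groups of 5 treated mice, with 10–17 untreated controls per experiment. Mice weighed on days 1 and 7 to give the 7-day weight change in g and %. Survival recorded in days as median and range.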

Mus musculus [2] = assay: Percent increase in life span against P-388 leukemia in mice was determined at a dose of 300 mg/kg; conditions: P388
Procedure, shortened: (§2)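 Male B6D2F1J mice, 5 per dose group, received 10⁶ P-388 cells ip on day 0. Dosing was ip qd × 4 on days 1-4 in sterile saline, or 10% Tween 80 for the butyl thioether. Median survival times of treated (T) and untreated control (C, 10-17 mice) groups were compared: %ILS = [(T/C) − 1]100. Weights taken on days 1 and 7.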

Mus musculus [3] = assay: Percent increase in life span against P-388 leukemia in mice was determined at a dose of 200 mg/kg; conditions: P388; procedure, shortened: as §2
Mus musculus [4] = assay: Antitumor activity was determined for survival range of mice against P-388 leukemia in mice at a dose of 100 mg/kg; procedure, shortened: as §1
Mus musculus [5] = assay: Antitumor activity was determined for average weight on day 1 against P-388 leukemia in mice at a dose of 200 mg/kg
Procedure, shortened: (§3)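 Male B6D2F1J mice, groups of 5, inoculated ip with 10⁶ P-388 cells on day 0. Drug given ip on days 1-4 (qd × 4) in sterile saline, or in 10% Tween 80 for the poorly water-soluble thioether. Average weight per mouse recorded on day 1, with reweighing on day 7 for percent weight change. Untreated control groups had 10-17 animals per experiment.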

Mus musculus [6] = assay: Percent increase in life span against P-388 leukemia in mice was determined at a dose of 100 mg/kg; conditions: P388; procedure, shortened: as §2
Mus musculus [7] = assay: Antitumor activity was determined for 7-day average percent weight change against P-388 leukemia in mice at a dose of 50 mg/kg
Procedure, shortened: (§4)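 Male B6D2F1J mice given 10⁶ P-388 cells ip on day 0, then treated ip once daily on days 1-4 (qd × 4), 5 mice per dose group. Compounds dosed in sterile saline, except one lipophilic thioether given in 10% Tween 80. Mice weighed on days 1 and 7; mean weight per mouse on day 1 and 7-day weight change reported in g and as percent.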

Mus musculus [8] = assay: Antitumor activity was determined for median survival of mice against P-388 leukemia in mice at a dose of 300 mg/kg; procedure, shortened: as §1
Mus musculus [9] = assay: Percent increase in life span against P-388 leukemia in mice was determined at a dose of 50 mg/kg; conditions: P388; procedure, shortened: as §2
Mus musculus [10] = assay: Antitumor activity was determined for average 7-day weight change against P-388 leukemia in mice at a dose of 200 mg/kg; procedure, shortened: as §4
Mus musculus [11] = assay: Antitumor activity was determined for average weight on day 1 against P-388 leukemia in mice at a dose of 100 mg/kg; procedure, shortened: as §4
Mus musculus [12] = assay: Antitumor activity was determined for 7-day average percent weight change against P-388 leukemia in mice at a dose of 200 mg/kg; procedure, shortened: as §4
Mus musculus [13] = assay: Antitumor activity was determined for survival range of mice against P-388 leukemia in mice at a dose of 50 mg/kg; procedure, shortened: as §1
Mus musculus [14] = assay: Antitumor activity was determined for 7-day average percent weight change against P-388 leukemia in mice at a dose of 100 mg/kg; procedure, shortened: as §4
Mus musculus [15] = assay: Antitumor activity was determined for median survival of mice against P-388 leukemia in mice at a dose of 50 mg/kg; procedure, shortened: as §1
Mus musculus [16] = assay: Antitumor activity was determined for survival range of mice against P-388 leukemia in mice at a dose of 200 mg/kg; procedure, shortened: as §1
Mus musculus [17] = assay: Antitumor activity was determined for average weight on day 1 against P-388 leukemia in mice at a dose of 50 mg/kg; procedure, shortened: as §3
Mus musculus [18] = assay: Antitumor activity was determined for median survival of mice against P-388 leukemia in mice at a dose of 25 mg/kg; procedure, shortened: as §1
Mus musculus [19] = assay: Antitumor activity was determined for average 7-day weight change against P-388 leukemia in mice at a dose of 25 mg/kg; procedure, shortened: as §4
Mus musculus [20] = assay: Antitumor activity was determined for average 7-day weight change against P-388 leukemia in mice at a dose of 300 mg/kg; procedure, shortened: as §4
Mus musculus [21] = assay: Antitumor activity was determined for average weight on day 1 against P-388 leukemia in mice at a dose of 300 mg/kg; procedure, shortened: as §3
Mus musculus [22] = assay: Antitumor activity was determined for median survival of mice against P-388 leukemia in mice at a dose of 100 mg/kg; procedure, shortened: as §1
Mus musculus [23] = assay: Antitumor activity was determined for 7-day average percent weight change against P-388 leukemia in mice at a dose of 25 mg/kg; procedure, shortened: as §4
Mus musculus [24] = assay: Antitumor activity was determined for survival range of mice against P-388 leukemia in mice at a dose of 25 mg/kg; procedure, shortened: as §1
Mus musculus [25] = assay: Percent increase in life span against P-388 leukemia in mice was determined at a dose of 25 mg/kg; conditions: P388; procedure, shortened: as §2
L1210 = assay: Evaluated for cytotoxicity against L1210 mouse leukemia cells; conditions: read-out: ID50 (the source's name)
Procedure, shortened: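 L1210 murine leukemia cells in Eagle's minimal essential medium with 15% fetal calf serum, streptomycin (100 μg/mL), penicillin (100 units/mL) and 0.05 mM 2-mercaptoethanol. Cells counted by Coulter counter after 48 h exposure. ID50 is the 50% growth-inhibitory dose. Triplicate assays, standard deviation ±10%.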

Mus musculus [26] = assay: Antitumor activity was determined for survival range of mice against P-388 leukemia in mice at a dose of 300 mg/kg; procedure, shortened: as §1
Mus musculus [27] = assay: Antitumor activity was determined for average weight on day 1 against P-388 leukemia in mice at a dose of 25 mg/kg; procedure, shortened: as §3
Mus musculus [28] = assay: Antitumor activity was determined for average 7-day weight change against P-388 leukemia in mice at a dose of 100 mg/kg; procedure, shortened: as §4
Mus musculus [29] = assay: Antitumor activity was determined for average 7-day weight change against P-388 leukemia in mice at a dose of 50 mg/kg; procedure, shortened: as §4
Mus musculus [30] = assay: Antitumor activity was determined for 7-day average percent weight change against P-388 leukemia in mice at a dose of 300 mg/kg; procedure, shortened: as §4

`O=C(O)[C@H]1OC(n2cc(F)c(=O)[nH]c2=O)[C@H](O)[C@@H]1O` (stereo partly specified) was tested, and the Survival median (Mus musculus [1]) was 16, the ILS at 300 mg/kg (Mus musculus [2]) was 63% and the ILS at 200 mg/kg (Mus musculus [3]) was 45%. For the same compound, the Survival range (Mus musculus [4]) was 15, the Average weight (Mus musculus [5]) was 23.8 g mouse-1 and the ILS at 100 mg/kg (Mus musculus [6]) was 45%. It also gave a Weight change (Mus musculus [7]) of 7%, a Survival median (Mus musculus [8]) of 18 and an ILS at 50 mg/kg (Mus musculus [9]) of 36%. The Average weight (Mus musculus [10]) was -0.8 g mouse-1, the Average weight (Mus musculus [11]) was 23.6 g mouse-1 and the Weight change (Mus musculus [12]) was -3%. It also gave a Survival range (Mus musculus [13]) of 13, a Weight change (Mus musculus [14]) of 8% and a Survival median (Mus musculus [15]) of 15. The Survival range (Mus musculus [16]) was 16, the Average weight (Mus musculus [17]) was 24.2 g mouse-1 and the Survival median (Mus musculus [18]) was 14. It also gave an Average weight (Mus musculus [19]) of 2.6 g mouse-1, an Average weight (Mus musculus [20]) of 0 g mouse-1 and an Average weight (Mus musculus [21]) of 25 g mouse-1. For the same compound, the Survival median (Mus musculus [22]) was 16, the Weight change (Mus musculus [23]) was 10% and the Survival range (Mus musculus [24]) was 14. It also gave an ILS at 25 mg/kg (Mus musculus [25]) of 27%, an IC50 (L1210) greater than 1 mM and a Survival range (Mus musculus [26]) of 16. The Average weight (Mus musculus [27]) was 24.6 g mouse-1, the Average weight (Mus musculus [28]) was 2 g mouse-1 and the Average weight (Mus musculus [29]) was 1.6 g mouse-1. For the same compound, the Weight change (Mus musculus [30]) was 0%.
